Reference: ChEMBL document CHEMBL1128665, “Design, synthesis, and structure-activity relationship of novel dinucleotide analogs as agents against herpes and human immunodeficiency viruses” (J Med Chem, 1995)

Key:
[1] = compound: Nc1ncnc2c1ncn2COCCO; assay: (§1) Km value was determined by competitive inhibition of Adenosine deaminase
Method in brief: (§2)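 Deamination rates of the nucleoside or nucleotide substrates were followed with calf mucosal adenosine deaminase (EC 3.5.4.4) in buffer solution. Km and Vmax, expressed relative to ara-A, were derived from these rates.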

[2] = compound: Nc1ncnc2c1ncn2COCCP(=O)(O)O; assay: as §1; method in brief: as §2
[3] = compound: Nc1ncnc2c1ncn2COCCP(=O)(O)O[C@H]1[C@H](O)[C@H](n2cnc3c(N)ncnc32)O[C@@H]1CO; assay: as §1; method in brief: as §2
[4] = compound: Nc1ncnc2c1ncn2[C@@H]1O[C@H](CO)[C@@H](O)[C@H]1O; assay: as §1; method in brief: as §2
[5] = compound: COC(=O)C(C)NP(=O)(CCOCn1cnc2c(N)ncnc21)O[C@H]1[C@H](O)[C@H](n2cnc3c(N)ncnc32)O[C@@H]1CO; assay: Km value was determined by competitive inhibition of Adenosine deaminase No reaction at 1500 uM

B1: Adenosine deaminase (Bos taurus), P56658 (protein)
chain: MAQTPAFNKPKVELHVHLDGAIKPETILYYGRKRGIALPADTPEELQNIIGMDKPLSLPEFLAKFDYYMPAIAGCREAVKRIAYEFVEMKAKDGVVYVEVRYSPHLLANSKVEPIPWNQAEGDLTPDEVVSLVNQGLQEGERDFGVKVRSILCCMRHQPSWSSEVVELCKKYREQTVVAIDLAGDETIEGSSLFPGHVKAYAEAVKSGVHRTVHAGEVGSANVVKEAVDTLKTERLGHGYHTLEDATLYNRLRQENMHFEVCPWSSYLTGAWKPDTEHPVVRFKNDQVNYSLNTDDPLIFKSTLDTDYQMTKNEMGFTEEEFKRLNINAAKSSFLPEDEKKELLDLLYKAYGMPSPASAEQCL
For B1, which Km [1] is on record?
The Km was 138 µM.

What about the Km [2] of the same protein?
The Km was 248 µM.

And the Km [3]?
The Km was 166 µM.

What about the Km [4] of the same protein?
Its Km is 45.3 µM.

What about the Km [5] of the same protein?
The Km was “No reaction”.
